Entries after “also recorded” stand apart in the source; their conditions may differ.
Assay: Phase I dose escalation: MTD, DLTs and toxicities
Assay type: in vivo, human
Outline: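 Open-label, four-centre, 3+3 escalation in metastatic solid-tumour patients. Test compound taken orally from 2 mg, QD (2–96 mg) then BID (48–72 mg), in continuous 4-week cycles after a single-dose run-in with 5–7 day washout. Toxicities graded by CTCAE v4.03. DLTs assessed over run-in plus first cycle. MTD: highest level with ≤1 of 6 patients showing DLT. Descriptive statistics.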

CS(=O)(=O)N1CCc2c(-c3cnc(N)nc3)nc(N3CCOCC3)nc21 [CH5132799]
Treatment-related dry skin, number of patients (2 mg QD (n=3), grade 1-2): 1
Treatment-related fatigue, number of patients (2 mg QD (n=3), grade 1-2): 2
Treatment-related nausea, number of patients (2 mg QD (n=3), grade 1-2): 1
Treatment-related nausea, number of patients (4 mg QD (n=3), grade 1-2): 1
Treatment-related rash, number of patients (4 mg QD (n=3), grade 1-2): 1
Treatment-related fatigue, number of patients (8 mg QD (n=3), grade 1-2): 1
Treatment-related rash, number of patients (8 mg QD (n=3), grade 1-2): 1
Treatment-related stomatitis, number of patients (8 mg QD (n=3), grade 1-2): 1
Treatment-related anemia, number of patients (8 mg QD (n=3), grade 3-4): 1
Treatment-related decreased appetite, number of patients (16 mg QD (n=3), grade 1-2): 1
Treatment-related fatigue, number of patients (16 mg QD (n=3), grade 1-2): 1
Treatment-related nausea, number of patients (16 mg QD (n=3), grade 1-2): 2
Treatment-related decreased appetite, number of patients (32 mg QD (n=4), grade 1-2): 2
Treatment-related fatigue, number of patients (32 mg QD (n=4), grade 1-2): 1
Treatment-related nausea, number of patients (32 mg QD (n=4), grade 1-2): 1
Patients with DLT (grade 3 LFT/transaminase elevation) (48 mg BID): one of seven
Treatment-related abdominal pain, number of patients (48 mg BID (n=7), grade 1-2): 1
Treatment-related diarrhea, number of patients (48 mg BID (n=7), grade 1-2): 4
Treatment-related dry skin, number of patients (48 mg BID (n=7), grade 1-2): 2
Treatment-related fatigue, number of patients (48 mg BID (n=7), grade 1-2): 1
Treatment-related rash, number of patients (48 mg BID (n=7), grade 1-2): 1
Treatment-related stomatitis, number of patients (48 mg BID (n=7), grade 1-2): 3
Treatment-related anemia, number of patients (48 mg BID (n=7), grade 3-4): 1
Treatment-related hyperglycemia, number of patients (48 mg BID (n=7), grade 3-4): 1
Grade ≥3 gastrointestinal AEs (48 mg BID cohort): No grade ≥3 gastrointestinal AEs
Patients with DLTs (56 mg BID): Two of five
Treatment-related abdominal pain, number of patients (56 mg BID (n=5), grade 1-2): 1
Treatment-related anemia, number of patients (56 mg BID (n=5), grade 1-2): 1
Treatment-related decreased appetite, number of patients (56 mg BID (n=5), grade 1-2): 2
Treatment-related diarrhea, number of patients (56 mg BID (n=5), grade 1-2): 2
Treatment-related fatigue, number of patients (56 mg BID (n=5), grade 1-2): 3
Treatment-related nausea, number of patients (56 mg BID (n=5), grade 1-2): 3
Treatment-related rash, number of patients (56 mg BID (n=5), grade 1-2): 3
Treatment-related stomatitis, number of patients (56 mg BID (n=5), grade 1-2): 4
Treatment-related vomiting, number of patients (56 mg BID (n=5), grade 1-2): 3
Treatment-related diarrhea, number of patients (56 mg BID (n=5), grade 3-4): 2
Treatment-related hyperglycemia, number of patients (56 mg BID (n=5), grade 3-4): 2
Treatment-related stomatitis, number of patients (56 mg BID (n=5), grade 3-4): 1
Treatment-related abdominal pain, number of patients (56 mg QD (n=3), grade 1-2): 1
Treatment-related diarrhea, number of patients (56 mg QD (n=3), grade 1-2): 2
Treatment-related dry skin, number of patients (56 mg QD (n=3), grade 1-2): 1
Treatment-related nausea, number of patients (56 mg QD (n=3), grade 1-2): 1
Treatment-related rash, number of patients (56 mg QD (n=3), grade 1-2): 1
Patients with DLTs (72 mg BID): two of three
Treatment-related anemia, number of patients (72 mg BID (n=3), grade 1-2): 1
Treatment-related decreased appetite, number of patients (72 mg BID (n=3), grade 1-2): 2
Treatment-related diarrhea, number of patients (72 mg BID (n=3), grade 1-2): 2
Treatment-related fatigue, number of patients (72 mg BID (n=3), grade 1-2): 1
Treatment-related nausea, number of patients (72 mg BID (n=3), grade 1-2): 1
Treatment-related stomatitis, number of patients (72 mg BID (n=3), grade 1-2): 1
Treatment-related vomiting, number of patients (72 mg BID (n=3), grade 1-2): 1
Treatment-related abdominal pain, number of patients (72 mg BID (n=3), grade 3-4): 1
Treatment-related fatigue, number of patients (72 mg BID (n=3), grade 3-4): 1
Treatment-related hyperglycemia, number of patients (72 mg BID (n=3), grade 3-4): 1
Treatment-related anemia, number of patients (96 mg QD (n=4), grade 1-2): 1
Treatment-related decreased appetite, number of patients (96 mg QD (n=4), grade 1-2): 1
Treatment-related diarrhea, number of patients (96 mg QD (n=4), grade 1-2): 3
Treatment-related dry skin, number of patients (96 mg QD (n=4), grade 1-2): 2
Treatment-related fatigue, number of patients (96 mg QD (n=4), grade 1-2): 1
Treatment-related nausea, number of patients (96 mg QD (n=4), grade 1-2): 2
Treatment-related rash, number of patients (96 mg QD (n=4), grade 1-2): 2
Treatment-related stomatitis, number of patients (96 mg QD (n=4), grade 1-2): 2
Treatment-related vomiting, number of patients (96 mg QD (n=4), grade 1-2): 2
Treatment-related diarrhea, number of patients (96 mg QD (n=4), grade 3-4): 2
Patients with Grade ≥3 hyperglycemia (BID dosing schedule): Five
Maximum tolerated dose (MTD) (BID schedule, oral, 28-day cycles, patients with solid tumors): 48 mg
Recommended phase 2 dose (RP2D) (BID, oral): 48 mg
DLT (Cohort 7b, 48 mg BID, N=7, Cycle 1 Day 8): grade 3 elevated LFT at Cycle 1 Day 8
DLT (Cohort 8, 72 mg BID, N=3, Cycle 1): grade 3 cerebral encephalopathy; also recorded: grade 3 Fatigue
DLT (Cohort 9, 56 mg BID, N=5): grade 3 Diarrhea and stomatitis
DLTs (QD schedule): No DLTs
Maximum tolerated dose (MTD) (QD schedule, 2-96 mg, oral): not reached at 96 mg
Reversibility of DLTs (all DLTs): reversible
Grade 4 diarrhea (all dose levels): no grade 4 diarrhea reported
Patients with grade 3 diarrhea (all dose levels): Four
Treatment-related abdominal pain, number (%) of patients (all dose levels, Total (n=38)): 4 (11%)
Treatment-related anemia, number (%) of patients (all dose levels, Total (n=38)): 5 (13%)
Treatment-related decreased appetite, number (%) of patients (all dose levels, Total (n=38)): 8 (21%)
Treatment-related diarrhea, number (%) of patients (all dose levels, Total (n=38)): 13 (34%)

— PMC4254850 (Clinical cancer research : an official journal of the …, 2014)
